Experimental data as given in ChEMBL document CHEMBL4145674, “Discovery of 3-Benzyl-1-( trans-4-((5-cyanopyridin-2-yl)amino)cyclohexyl)-1-arylurea Derivatives as Novel and Selective Cyclin-Dependent Kinase 12 (CDK12) Inhibitors” (J Med Chem, 2018).
Values after ≈ are worked out from the molar mass of the structure shown. Active and inactive are the calls of the source. No cut-off for these calls is given here.

Legend:
CDK12/Cyclin K = CDK12/Cyclin K (Homo sapiens, UniProt Q9NYV4); experiment: Inhibition of N-terminal FLAG-tagged human full-length CDK12 (1 to 1490 residues)/N-terminal His-tagged CycK (1 to 580 residues) expressed in Sf9 cells assessed as reduction in ATP-dependent ULight-4E-BP1 (Thr37/Thr46) substrate peptide phosphorylation pre-incubated for 60 mins by LANCE Ultra assay
CDK12/Cyclin K, sequence (O75909 whole entry, the tested form may be a part): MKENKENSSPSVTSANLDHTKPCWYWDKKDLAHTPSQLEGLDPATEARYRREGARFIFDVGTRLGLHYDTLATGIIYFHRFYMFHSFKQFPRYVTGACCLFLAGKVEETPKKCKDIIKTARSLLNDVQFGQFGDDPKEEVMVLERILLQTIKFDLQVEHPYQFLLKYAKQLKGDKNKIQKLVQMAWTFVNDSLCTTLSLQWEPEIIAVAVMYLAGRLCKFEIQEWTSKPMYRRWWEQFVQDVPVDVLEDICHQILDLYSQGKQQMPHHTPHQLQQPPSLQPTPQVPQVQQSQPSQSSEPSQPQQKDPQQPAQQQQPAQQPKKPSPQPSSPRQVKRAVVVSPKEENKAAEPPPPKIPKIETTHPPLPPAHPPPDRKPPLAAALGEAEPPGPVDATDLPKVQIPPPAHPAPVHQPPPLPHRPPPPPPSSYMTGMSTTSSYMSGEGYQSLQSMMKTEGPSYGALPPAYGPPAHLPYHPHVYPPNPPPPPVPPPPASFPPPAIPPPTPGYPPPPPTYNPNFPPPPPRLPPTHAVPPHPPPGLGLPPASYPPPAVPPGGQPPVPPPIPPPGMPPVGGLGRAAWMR
CDK12/Cyclin K, sequence (Q9NYV4 whole entry, the tested form may be a part): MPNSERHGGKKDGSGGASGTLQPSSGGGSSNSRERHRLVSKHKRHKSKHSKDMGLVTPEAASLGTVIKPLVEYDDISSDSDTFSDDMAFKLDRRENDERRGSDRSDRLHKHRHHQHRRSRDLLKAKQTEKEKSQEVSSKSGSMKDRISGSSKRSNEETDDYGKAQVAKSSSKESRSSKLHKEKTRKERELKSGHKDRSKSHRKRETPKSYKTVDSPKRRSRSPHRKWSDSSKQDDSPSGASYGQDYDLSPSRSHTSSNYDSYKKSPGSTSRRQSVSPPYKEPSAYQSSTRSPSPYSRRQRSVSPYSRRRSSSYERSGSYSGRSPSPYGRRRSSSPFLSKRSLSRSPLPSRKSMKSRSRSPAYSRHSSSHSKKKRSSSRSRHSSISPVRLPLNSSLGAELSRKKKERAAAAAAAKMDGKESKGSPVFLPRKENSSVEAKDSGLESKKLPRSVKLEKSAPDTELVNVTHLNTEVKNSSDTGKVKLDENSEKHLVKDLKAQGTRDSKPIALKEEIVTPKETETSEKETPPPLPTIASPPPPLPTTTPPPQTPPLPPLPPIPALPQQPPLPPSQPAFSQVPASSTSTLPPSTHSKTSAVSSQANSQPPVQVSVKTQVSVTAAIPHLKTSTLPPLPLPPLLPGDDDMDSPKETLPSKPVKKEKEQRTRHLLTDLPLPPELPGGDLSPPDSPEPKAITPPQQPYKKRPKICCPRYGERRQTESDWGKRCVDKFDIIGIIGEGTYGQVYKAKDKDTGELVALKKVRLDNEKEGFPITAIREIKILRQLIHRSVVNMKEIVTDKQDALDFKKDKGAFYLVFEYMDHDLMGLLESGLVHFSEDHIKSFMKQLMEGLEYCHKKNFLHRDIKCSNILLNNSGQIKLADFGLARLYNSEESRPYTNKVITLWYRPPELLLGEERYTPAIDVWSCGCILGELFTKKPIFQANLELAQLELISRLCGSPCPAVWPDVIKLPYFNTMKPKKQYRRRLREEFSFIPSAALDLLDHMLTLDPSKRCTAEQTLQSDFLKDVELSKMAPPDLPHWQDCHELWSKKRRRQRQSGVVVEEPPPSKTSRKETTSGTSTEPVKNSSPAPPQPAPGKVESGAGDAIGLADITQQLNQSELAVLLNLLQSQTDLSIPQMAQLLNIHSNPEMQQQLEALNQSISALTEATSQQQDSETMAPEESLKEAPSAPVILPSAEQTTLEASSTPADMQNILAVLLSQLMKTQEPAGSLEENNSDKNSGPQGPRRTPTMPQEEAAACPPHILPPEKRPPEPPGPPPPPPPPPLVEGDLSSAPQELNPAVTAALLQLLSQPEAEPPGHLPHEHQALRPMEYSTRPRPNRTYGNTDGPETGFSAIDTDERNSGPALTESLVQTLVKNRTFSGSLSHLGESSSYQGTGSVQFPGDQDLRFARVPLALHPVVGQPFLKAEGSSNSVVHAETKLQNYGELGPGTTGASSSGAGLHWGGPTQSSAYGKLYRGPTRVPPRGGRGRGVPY

CDK2/Cyclin A2 = CDK2/Cyclin A2 (Homo sapiens, UniProt P24941); experiment: Inhibition of GST-tagged human CDK2/CCNA2 (04 to 103 residues) pre-incubated for 5 mins before addition of histone H1 substrate and [gamma-33P]ATP and measured after 20 mins by radiometric assay; assay type: protein-complex assay
Method in brief: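 GST-CDK2/CCNA2 at 1.8 mU/well in 25 mM HEPES pH 7.5, 10 mM Mg acetate, 1 mM DTT. Compound and enzyme together 5 min at room temperature before ATP start. Final levels: histone H1 1 μg/well, [γ-33P]ATP 500 nM. Reaction 20 min at room temperature, stopped with 10% TCA. Filter capture, phosphoric acid wash, scintillation counting. IC50 reported.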

[1] = Solubility in aqueous buffer solution at pH 6.8 by UV absorbance spectroscopy; assay type: physicochemical
Method in brief: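 Compound in DMSO spiked into aqueous buffer pH 6.8 and incubated. Precipitate removed by filtration, dissolved compound quantified by UV absorbance of the filtrate.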

CDK9/cyclin T1 = CDK9/cyclin T1 (Homo sapiens, UniProt P50750); assay type: protein-complex assay
CDK9/cyclin T1, sequence (O60563 whole entry): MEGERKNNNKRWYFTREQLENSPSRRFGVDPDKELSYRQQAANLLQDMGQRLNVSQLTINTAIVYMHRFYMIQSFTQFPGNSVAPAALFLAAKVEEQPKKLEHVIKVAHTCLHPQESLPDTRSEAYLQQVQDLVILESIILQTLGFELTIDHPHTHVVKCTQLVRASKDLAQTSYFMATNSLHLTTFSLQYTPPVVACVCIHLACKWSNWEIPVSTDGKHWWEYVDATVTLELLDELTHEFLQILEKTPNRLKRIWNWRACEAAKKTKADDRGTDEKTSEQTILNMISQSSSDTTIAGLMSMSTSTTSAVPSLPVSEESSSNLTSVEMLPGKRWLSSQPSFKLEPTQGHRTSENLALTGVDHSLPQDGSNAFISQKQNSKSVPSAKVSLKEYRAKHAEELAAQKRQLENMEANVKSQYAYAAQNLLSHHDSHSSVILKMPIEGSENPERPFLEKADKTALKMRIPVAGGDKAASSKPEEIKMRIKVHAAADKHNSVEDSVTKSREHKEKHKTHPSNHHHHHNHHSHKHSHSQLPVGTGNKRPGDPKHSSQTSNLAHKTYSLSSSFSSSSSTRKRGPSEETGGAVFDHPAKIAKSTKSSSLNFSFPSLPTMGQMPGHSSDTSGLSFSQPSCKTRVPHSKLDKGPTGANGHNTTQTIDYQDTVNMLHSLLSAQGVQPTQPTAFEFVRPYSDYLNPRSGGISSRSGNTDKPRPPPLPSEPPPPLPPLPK
CDK9/cyclin T1, sequence (P50750 whole entry): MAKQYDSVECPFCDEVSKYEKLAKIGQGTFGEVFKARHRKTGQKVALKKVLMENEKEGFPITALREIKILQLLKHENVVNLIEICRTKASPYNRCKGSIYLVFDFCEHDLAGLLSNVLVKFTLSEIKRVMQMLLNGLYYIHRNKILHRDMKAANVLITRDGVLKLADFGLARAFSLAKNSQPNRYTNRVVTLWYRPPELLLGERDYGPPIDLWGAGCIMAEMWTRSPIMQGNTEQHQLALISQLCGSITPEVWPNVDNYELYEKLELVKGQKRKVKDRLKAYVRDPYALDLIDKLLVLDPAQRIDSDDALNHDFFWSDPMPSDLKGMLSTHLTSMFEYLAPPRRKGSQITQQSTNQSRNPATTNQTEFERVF

[2] = Partition coefficient between 1-octanol and aqueous buffer, log D of the compound at pH 7.4 buffer by chromatography; assay type: physicochemical; conditions: 1-octanol/aqueous buffer
Method in brief: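 log D as octanol/buffer partition at pH 7.4, determined chromatographically.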

[3] = Permeability of the compound at 10 umol/L incubated for 3 hrs by LC/MS/MS detection based PAMPA method; assay type: ADME; conditions: read-out: permeability
Method in brief: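 PAMPA: donor buffer pH 7.4 holding 10 μmol/L compound; acceptor filter coated with GIT-0 lipid, acceptor sink buffer. 3 h at room temperature. Compound in donor and acceptor wells quantified by LC/MS/MS.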

Homo sapiens = organism: Homo sapiens; experiment: Selectivity index, ratio of IC50 for inhibition of GST-tagged human CDK2/CCNA2 (04 to 103 residues) to IC50 for inhibition of N-terminal FLAG-tagged human full-length CDK12 (1 to 1490 residues)/N-terminal His-tagged CycK (1 to 580 residues) expressed in Sf9 cells
Method in brief: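 Ratio of two IC50s. CDK2/CCNA2: radiometric assay, 1.8 mU/well enzyme, histone H1 (1 μg/well), 500 nM [γ-33P]ATP, 5 min compound preincubation, 20 min at room temperature, TCA stop, filter-bound counts. In-house CDK12/CycK (30 nM): LANCE TR-FRET, ULight-4E-BP1 peptide 150 nM, ATP 10 μM, HEPES pH 7.5, 60 min preincubation, EDTA/Eu-antibody stop.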

CDK7/Cyclin H/MNAT1 = CDK7/Cyclin H/MNAT1 (Homo sapiens, UniProt P50613)
CDK7/Cyclin H/MNAT1, sequence (P51946 whole entry, the tested form may be a part): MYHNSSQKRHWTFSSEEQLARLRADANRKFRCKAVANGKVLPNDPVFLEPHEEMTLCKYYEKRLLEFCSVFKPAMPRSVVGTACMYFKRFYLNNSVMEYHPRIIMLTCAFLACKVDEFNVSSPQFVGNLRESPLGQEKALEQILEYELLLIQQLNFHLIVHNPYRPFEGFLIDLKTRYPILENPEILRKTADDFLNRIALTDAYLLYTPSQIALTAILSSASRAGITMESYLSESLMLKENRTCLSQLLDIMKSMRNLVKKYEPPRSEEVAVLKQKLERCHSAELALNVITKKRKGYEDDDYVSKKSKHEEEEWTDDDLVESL
CDK7/Cyclin H/MNAT1, sequence (P50613 whole entry, the tested form may be a part): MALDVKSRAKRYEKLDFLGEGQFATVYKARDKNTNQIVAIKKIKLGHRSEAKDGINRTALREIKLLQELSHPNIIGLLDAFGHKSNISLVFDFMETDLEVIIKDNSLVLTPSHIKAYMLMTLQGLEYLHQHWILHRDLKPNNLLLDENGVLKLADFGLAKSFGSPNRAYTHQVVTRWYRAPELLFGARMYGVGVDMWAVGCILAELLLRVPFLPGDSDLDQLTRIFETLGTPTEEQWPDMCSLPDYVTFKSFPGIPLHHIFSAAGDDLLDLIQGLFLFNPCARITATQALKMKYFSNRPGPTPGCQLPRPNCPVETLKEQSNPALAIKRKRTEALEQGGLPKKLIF
CDK7/Cyclin H/MNAT1, sequence (P51948 whole entry, further chain, the tested form may be a part): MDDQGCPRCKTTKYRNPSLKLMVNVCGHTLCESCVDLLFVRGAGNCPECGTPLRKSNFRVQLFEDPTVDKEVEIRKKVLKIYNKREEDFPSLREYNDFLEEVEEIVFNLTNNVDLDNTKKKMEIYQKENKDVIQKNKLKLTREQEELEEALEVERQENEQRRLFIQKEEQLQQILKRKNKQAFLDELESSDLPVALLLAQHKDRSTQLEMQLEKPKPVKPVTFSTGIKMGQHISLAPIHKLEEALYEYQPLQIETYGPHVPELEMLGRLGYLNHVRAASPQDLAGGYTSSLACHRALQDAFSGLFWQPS

CDK8/Cyclin C = CDK8/Cyclin C (Homo sapiens, UniProt P49336); experiment: Inhibition of GST-tagged human CDK8/CycC (04 to 109 residues) using kinase tracer 236 probe incubated for 60 mins by TR-FRET assay; assay type: protein-complex assay
CDK8/Cyclin C, sequence (P49336 whole entry, the tested form may be a part): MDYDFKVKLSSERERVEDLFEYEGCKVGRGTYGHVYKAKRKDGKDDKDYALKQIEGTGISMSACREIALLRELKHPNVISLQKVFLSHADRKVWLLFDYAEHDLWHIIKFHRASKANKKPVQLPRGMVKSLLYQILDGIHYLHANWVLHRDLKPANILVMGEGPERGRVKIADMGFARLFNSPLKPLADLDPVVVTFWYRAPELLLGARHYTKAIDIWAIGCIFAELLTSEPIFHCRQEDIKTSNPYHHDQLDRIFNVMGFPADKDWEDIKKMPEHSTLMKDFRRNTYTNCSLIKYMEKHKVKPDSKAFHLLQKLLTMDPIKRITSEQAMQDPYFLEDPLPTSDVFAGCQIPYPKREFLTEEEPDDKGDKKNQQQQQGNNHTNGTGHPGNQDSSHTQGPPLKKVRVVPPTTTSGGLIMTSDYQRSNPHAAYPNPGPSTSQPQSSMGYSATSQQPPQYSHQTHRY
CDK8/Cyclin C, sequence (P24863 whole entry, further chain, the tested form may be a part): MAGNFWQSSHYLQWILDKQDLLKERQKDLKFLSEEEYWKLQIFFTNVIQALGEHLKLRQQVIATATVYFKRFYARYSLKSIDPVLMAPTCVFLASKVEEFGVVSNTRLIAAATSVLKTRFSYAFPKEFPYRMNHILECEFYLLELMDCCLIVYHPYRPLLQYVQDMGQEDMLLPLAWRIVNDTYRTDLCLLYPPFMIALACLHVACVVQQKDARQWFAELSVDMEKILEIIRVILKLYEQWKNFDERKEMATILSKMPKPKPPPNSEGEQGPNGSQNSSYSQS

[4] = molecular target: Cyclin-dependent kinase 12 (Homo sapiens, UniProt Q9NYV4); experiment: Time dependent inhibition of human CDK12 incubated for 0 to 5 hrs using ULight-4E-BP1 (Thr37/Thr46) substrate by LANCE system based assay
Cyclin-dependent kinase 12, sequence (Q9NYV4 whole entry, looked up): as the sequence (Q9NYV4 whole entry, the tested form may be a part) above

Row | IC50 (CDK12/Cyclin K) [nM] | IC50 (CDK2/Cyclin A2) [nM] | Structure (SMILES) | other results
1 | 99 | > 100000 | Cn1cc(-c2ccc(N(C(=O)NCC3CCCCC3)[C@H]3CC[C@H](Nc4ccc(C#N)cn4)CC3)cc2)cn1 | 
2 | 310 | 27000 | Cn1c(-c2ccc(N(C(=O)NCc3ccccc3)[C@H]3CC[C@H](Nc4ccc(C#N)cn4)CC3)cc2)cccc1=O | solubility [1]: < 0.09 µg/mL; IC50 (CDK9/cyclin T1): > 30000 nM; chromatographic logD [2]: 2.6
3 | > 30000 | 68000 | CN(c1ccc(C#N)cn1)C1CCN(S(=O)(=O)c2ccc(-c3cnn(C)c3)cc2)CC1 | 
4 | 44 | > 100000 | Cn1ccc(-c2ccc(N(C(=O)NCc3ccccc3)[C@H]3CC[C@H](Nc4ccc(C#N)cn4)CC3)cc2)cc1=O | solubility [1]: < 0.08 µg/mL; IC50 (CDK9/cyclin T1): > 30000 nM; chromatographic logD [2]: 2.3; Papp at 3 h, 10 µM [3]: 24.7 ×10⁻⁶ cm/s
5 | 23000 |  | Cn1cc(-c2ccc(C(=O)N3CCC(Nc4ccc(C#N)cn4)CC3)cc2)cn1 | 
6 | 63 | > 100000 | Cn1cc(-c2ccc(N(C(=O)NCc3ccccc3)[C@H]3CC[C@H](Nc4ccc(C#N)cn4)CC3)cc2)cn1 | solubility [1]: 0.33 µg/mL (≈ 0.653 µM); IC50 (CDK9/cyclin T1): > 30000 nM; chromatographic logD [2]: 2.8; Ratio IC50 (Homo sapiens): > 800; Papp at 3 h, 10 µM [3]: 28.8 ×10⁻⁶ cm/s
7 | 160 | 2900 | Cn1cc(-c2ccc(N(C(=O)CCc3ccccc3)[C@H]3CC[C@H](Nc4ccc(C#N)cn4)CC3)cc2)cn1 | 
8 | > 30000 | > 100000 | CC(=O)N(c1ccc(-c2cnn(C)c2)cc1)[C@H]1CC[C@@H](Nc2ccc(C#N)cn2)CC1 | 
9 | 200 | 1600 | COC(=O)N(c1ccc(-c2cnn(C)c2)cc1)[C@H]1CC[C@H](Nc2ccc(C#N)cn2)CC1 | 
10 | > 30000 | 1200 | Cn1cc(-c2ccc(S(=O)(=O)N3CCC(Nc4ccccn4)CC3)cc2)cn1 | 
11 | 250 | 18000 | Cn1cccc(-c2ccc(N(C(=O)NCc3ccccc3)[C@H]3CC[C@H](Nc4ccc(C#N)cn4)CC3)cc2)c1=O | solubility [1]: 4.7 µg/mL (≈ 8.82 µM); IC50 (CDK9/cyclin T1): 15000 nM; chromatographic logD [2]: 2.7
12 | 16000 |  | Cn1cc(-c2ccc(CN3CCC(Nc4ccc(C#N)cn4)CC3)cc2)cn1 | 
13 | 360 | 10 | Cn1cc(-c2ccc(S(=O)(=O)N3CCC(Nc4ccc(C#N)cn4)CC3)cc2)cn1 | IC50 (CDK7/Cyclin H/MNAT1): > 10000 nM; IC50 (CDK9/cyclin T1): > 30000 nM; IC50 (CDK8/Cyclin C): > 10000 nM
14 | 59 | > 100000 | N#Cc1ccc(N[C@H]2CC[C@H](N(C(=O)NCc3ccccc3)c3ccc(-c4cccnc4)cc3)CC2)nc1 | solubility [1]: 0.67 µg/mL (≈ 1.33 µM); IC50 (CDK9/cyclin T1): > 30000 nM; chromatographic logD [2]: 3; Papp at 3 h, 10 µM [3]: 28 ×10⁻⁶ cm/s
15 | 110 | 31 | Cn1cc(-c2ccc(N([C@H]3CC[C@H](Nc4ccc(C#N)cn4)CC3)S(C)(=O)=O)cc2)cn1 | 
16 |  |  | CN(C)C/C=C/C(=O)Nc1ccc(C(=O)N2CCC[C@@H](Nc3ncc(Cl)c(-c4c[nH]c5ccccc45)n3)C2)cc1 | TDI [4]: Active
17 | 63 | 56000 | N#Cc1ccc(N[C@H]2CC[C@H](N(C(=O)NCc3ccccc3)c3ccccc3)CC2)nc1 | solubility [1]: 4 µg/mL (≈ 9.4 µM); IC50 (CDK9/cyclin T1): > 30000 nM; chromatographic logD [2]: 3.3
18 | 460 | 4800 | CCNC(=O)N(c1ccc(-c2cnn(C)c2)cc1)[C@H]1CC[C@H](Nc2ccc(C#N)cn2)CC1 | 
19 | 1800 | 5.8 | Cn1cc(-c2ccc(S(=O)(=O)N3CCC(Nc4ccc(C(F)(F)F)cn4)CC3)cc2)cn1 | 
20 | 640 | 2500 | Cn1cc(-c2ccc(N(C(=O)OCc3ccccc3)[C@H]3CC[C@H](Nc4ccc(C#N)cn4)CC3)cc2)cn1 | 
21 | 130 | 470 | CC(=O)N(c1ccc(-c2cnn(C)c2)cc1)[C@H]1CC[C@H](Nc2ccc(C#N)cn2)CC1 | 
22 | 8600 | 9800 | Cn1cc(-c2ccc(N[C@H]3CC[C@H](Nc4ccc(C#N)cn4)CC3)cc2)cn1 | 
23 | > 30000 | 32 | Cn1cc(-c2ccc(S(=O)(=O)N3CCC(Nc4cc(C#N)ccn4)CC3)cc2)cn1 | 
24 | 13 | 24 | CC(=O)N(c1ccc(-c2cnn(C)c2)cc1)[C@H]1CC[C@H](Nc2ncc3ccccc3n2)CC1 | 
25 | > 30000 | 21000 | COc1ccc(NC2CCN(S(=O)(=O)c3ccc(-c4cnn(C)c4)cc3)CC2)nc1 | 
26 | > 30000 |  | Cn1cc(-c2ccc(S(=O)(=O)N3CCC(Nc4ccc(C#N)cc4)CC3)cc2)cn1 | 
27 | > 30000 | 46000 | Cn1cc(-c2ccc(S(=O)(=O)N3CCC(Nc4cccc(C#N)n4)CC3)cc2)cn1 | 
